ChEMBL document CHEMBL1126823, “Benextramine-neuropeptide Y receptor interactions: contribution of the benzylic moieties to [3H]neuropeptide Y displacement activity” (J Med Chem, 1993)

Target: not listed separately
Assay: Binding affinity against rat NPY receptor by using [3H]NPY as radioligand
Summary of the method: (§1)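 Male Sprague-Dawley rat (250-300 g) brain membrane homogenate (1.2-1.6 mg protein/mL) incubated with 1.0 nM [3H]NPY and analog 10^-3 to 10^-7 M in Krebs-Ringer bicarbonate/50 mM phosphate, 0.1% BSA, 0.05% bacitracin, pH 7.4, 90 min at 25 °C. Nonspecific binding defined with 1 µM NPY. Filtration onto PEI-treated glass-fiber filters, scintillation counting. IC50 from competitive binding isotherm fit.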

Row | Compound | IC50 [µM]
1 | Clc1ccc(CNCCCCCCNCCSSCCNCCCCCCNCc2ccc(Cl)cc2)cc1 | 37.8
2 | COc1cccc(CNCCCCCCNCCSSCCNCCCCCCNCc2cccc(OC)c2)c1 | 21.5
3 | Oc1ccc(CNCCCCCCNCCSSCCNCCCCCCNCc2ccc(O)cc2)cc1 | 162
4 | Clc1cccc(CNCCCCCCNCCSSCCNCCCCCCNCc2cccc(Cl)c2)c1 | 46.7
5 | c1ccc(CNCCCCCCNCCSSCCNCCCCCCNCc2ccccc2)cc1 | 191
6 | Oc1cccc(CNCCCCCCNCCSSCCNCCCCCCNCc2cccc(O)c2)c1 | 20.3
7 | COc1ccc(CNCCCCCCNCCSSCCNCCCCCCNCc2ccc(OC)cc2)cc1 | 44.1
8 | Oc1ccccc1CNCCCCCCNCCSSCCNCCCCCCNCc1ccccc1O | 50.6
9 | c1ccc2cc(CNCCCCCCNCCSSCCNCCCCCCNCc3ccc4ccccc4c3)ccc2c1 | 31.3
10 | Clc1ccccc1CNCCCCCCNCCSSCCNCCCCCCNCc1ccccc1Cl | 79.9
11 | NCCCCCCNCCSSCCNCCCCCCN | > 1400
12 | COc1ccccc1CNCCCCCCNCCSSCCNCCCCCCNCc1ccccc1OC [BENEXTRAMINE] | 57.6

Organism: Rattus norvegicus
Assay: Displacement of [3H]NPY from rat brain NPY receptor compared to benextramine
Summary of the method: as §1

Row | Compound | Relative activity
13 | Clc1ccc(CNCCCCCCNCCSSCCNCCCCCCNCc2ccc(Cl)cc2)cc1 | 1.5
14 | COc1cccc(CNCCCCCCNCCSSCCNCCCCCCNCc2cccc(OC)c2)c1 | 2.7
15 | Oc1ccc(CNCCCCCCNCCSSCCNCCCCCCNCc2ccc(O)cc2)cc1 | 0.4
16 | Clc1cccc(CNCCCCCCNCCSSCCNCCCCCCNCc2cccc(Cl)c2)c1 | 1.2
17 | c1ccc(CNCCCCCCNCCSSCCNCCCCCCNCc2ccccc2)cc1 | 0.3
18 | Oc1cccc(CNCCCCCCNCCSSCCNCCCCCCNCc2cccc(O)c2)c1 | 2.8
19 | COc1ccc(CNCCCCCCNCCSSCCNCCCCCCNCc2ccc(OC)cc2)cc1 | 1.3
20 | Oc1ccccc1CNCCCCCCNCCSSCCNCCCCCCNCc1ccccc1O | 1.1
21 | c1ccc2cc(CNCCCCCCNCCSSCCNCCCCCCNCc3ccc4ccccc4c3)ccc2c1 | 1.8
22 | Clc1ccccc1CNCCCCCCNCCSSCCNCCCCCCNCc1ccccc1Cl | 0.7
23 | NCCCCCCNCCSSCCNCCCCCCN | < 0.04
24 | COc1ccccc1CNCCCCCCNCCSSCCNCCCCCCNCc1ccccc1OC [BENEXTRAMINE] | 1

Test system: not listed separately
Assay: Relative potency of compound at alpha-adrenoceptor to that of benextramine was measured by ability to antagonize the effect of epinephrine on the contractions of the electrically stimulated rat vas deferens
Assay type: tissue-based

Row | Compound | Relative activity
25 | Clc1ccc(CNCCCCCCNCCSSCCNCCCCCCNCc2ccc(Cl)cc2)cc1 | 0.5
26 | COc1cccc(CNCCCCCCNCCSSCCNCCCCCCNCc2cccc(OC)c2)c1 | 0.72
27 | Oc1ccc(CNCCCCCCNCCSSCCNCCCCCCNCc2ccc(O)cc2)cc1 | 0.14
28 | Clc1cccc(CNCCCCCCNCCSSCCNCCCCCCNCc2cccc(Cl)c2)c1 | 0.46
29 | c1ccc(CNCCCCCCNCCSSCCNCCCCCCNCc2ccccc2)cc1 | 0.9
30 | Oc1cccc(CNCCCCCCNCCSSCCNCCCCCCNCc2cccc(O)c2)c1 | 0.24
31 | COc1ccc(CNCCCCCCNCCSSCCNCCCCCCNCc2ccc(OC)cc2)cc1 | 0.81
32 | Oc1ccccc1CNCCCCCCNCCSSCCNCCCCCCNCc1ccccc1O | 0.36
33 | c1ccc2cc(CNCCCCCCNCCSSCCNCCCCCCNCc3ccc4ccccc4c3)ccc2c1 | 0.27
34 | Clc1ccccc1CNCCCCCCNCCSSCCNCCCCCCNCc1ccccc1Cl | 0.44
35 | NCCCCCCNCCSSCCNCCCCCCN | 0.27
36 | COc1ccccc1CNCCCCCCNCCSSCCNCCCCCCNCc1ccccc1OC [BENEXTRAMINE] | 1
